From ChEMBL document CHEMBL4229472, “Surface Probing by Fragment-Based Screening and Computational Methods Identifies Ligandable Pockets on the von Hippel-Lindau (VHL) E3 Ubiquitin Ligase” (J Med Chem, 2018)
pKd: −log10 of the molar value.

Tests used:
[1] = biological target: Von Hippel-Lindau disease tumor suppressor/Elongin B/Elongin C (Homo sapiens) (UniProt P40337+Q15370+Q15369); assay: (§1) Binding affinity to N-terminal His6 tagged VHL (54 to 213 residues)/ELoC (17 to 112 residues)/EloB (1 to 120 residues) (unknown origin) complex expressed in Escherichia coli BL21(DE3) assessed as change in melting temperature at 1 mM by Sypro orange dye based differential scanning fluorimetric analysis
How it was run: (§2)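 Thermal shift screen with each fragment tested as a singleton. Unfolding temperature is followed with a fluorescent dye that binds preferentially to unfolded protein. For line 1 the target is VCB alone. For line 3 it is VCB preincubated with HIF-1α peptide (VCBH), which separates binders of the HIF site from binders elsewhere in the complex.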

[2] = biological target: T1, von Hippel-Lindau disease tumor suppressor/Elongin-C/Elongin-B/HIF1A (Homo sapiens) (UniProt Q16665+P40337+Q15370+Q15369); assay: as §1, with “120 residues)/HIF-1alpha” for “120 residues)”; how it was run: as §2
[3] = biological target: Von Hippel-Lindau disease tumor suppressor/Elongin B/Elongin C (Homo sapiens, UniProt P40337); assay: Binding affinity to N-terminal His6 tagged VHL (54 to 213 residues)/ELoC (17 to 112 residues)/EloB (1 to 120 residues) (unknown origin) complex expressed in Escherichia coli BL21(DE3) assessed as dissociation constant by ITC method
[4] = biological target: T1, von Hippel-Lindau disease tumor suppressor/Elongin-C/Elongin-B/HIF1A (Homo sapiens); assay: Binding affinity to N-terminal His6 tagged VHL (54 to 213 residues)/ELoC (17 to 112 residues)/EloB (1 to 120 residues)/HIF-1alpha (unknown origin) complex expressed in Escherichia coli BL21(DE3) assessed as change in melting temperature at 1 mM in presence of DEALA-Hyp-YIPMDDDFQLRSF by differential scanning fluorimetry

ΔTm [1] [°C]	ΔTm [2] [°C]	pKd [3]	ΔTm [4] [°C]	Structure (SMILES)
> 0.5	> 0.5	2.30		OCc1ccc(-n2cccc2)cc1
> 0.5	> 0.5	2.17	1.2	O=C1CCSc2ccc(Cl)cc21
> 0.5	> 0.5		0.7	COC(=O)c1cc2occc2[nH]1
